Experimental data: ChEMBL document CHEMBL4513216, “Probing the Open Global Health Chemical Diversity Library for Multistage-Active Starting Points for Next-Generation Antimalarials” (ACS Infect Dis, 2020)

Assay: Toxicity liver stage against HepG2, at 10uM
Assay type: cell-based
Parameters: test concentration 10 uM, cell line HepG2-A16-CD81EGFP
Details: human, HepG2-A16-CD81EGFP cells; read-out: INHIBITION
Summary of the method: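 Uninfected HepG2-A16-CD81EGFP cells, 3 × 10^3 per well, 1536-well, plated on prespotted compound at 10 μM final, parasite-free screening media added to match infected plates; puromycin 10 μM positive, DMSO 0.5% negative; run in parallel with 48 h PbLuc assay at 37 °C, 5% CO2; viability by CellTiter-Glo luminescence, normalized to controls.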

Q: Which cytotoxicity at 10 µM does the source give for `CC(=O)N1CCCC(c2ccc(Nc3nc(C)cc(C)n3)cn2)C1` (stereo not given) here?
A: -4.09%

Q: Which cytotoxicity at 10 µM does the source give for `CS(=O)(=O)C1CCN(S(=O)(=O)c2ccc(F)c(F)c2)C1` (stereo not given) here?
A: -9.52%

Q: Which cytotoxicity at 10 µM does the source give for `CNC(=O)[C@H]1C[C@H]2CN(C(=O)NCCc3ccccc3)C[C@@H]1O2` here?
A: 2.89%

Q: For `Cc1n[nH]c(C)c1CNC(=O)N(Cc1ccccc1)CC(C)(C)O`, which cytotoxicity at 10 µM is on record?
A: 1.72%

Q: Which cytotoxicity at 10 µM does the source give for `O=C1CCC(C(=O)NCc2nn(-c3ccccc3)c3c2CCC3)CN1` (stereo not given) here?
A: -10.1%

Q: For `CC(C)c1noc(-c2ccc(NCCCN3CCCC(O)C3)nc2)n1` (stereo not given), which cytotoxicity at 10 µM is on record?
A: -6.87%

Q: With `O=C(Cc1ccc2c(c1)CCC2)NCCNc1ncccn1` as the molecule, how does the cytotoxicity at 10 µM read?
A: -3.93%

Q: With `Cc1nnc(N2CCC(CCN(C)C)CC2)c(C#N)c1C` as the molecule, how does the cytotoxicity at 10 µM read?
A: -1.33%

Q: For `CC(C)[C@H]1COC(=O)N1CC(=O)N1CCN(C(=O)c2ccco2)CC1`, which cytotoxicity at 10 µM is on record?
A: 4.32%

Q: Which cytotoxicity at 10 µM does the source give for `O=C(NCCCN1CCN(c2ncccn2)CC1)NCC1CCCO1` (stereo not given) here?
A: -43.1%

Q: With `Cc1csc(NC(=O)c2cnc(C3CCNCC3)cn2)n1` as the molecule, how does the cytotoxicity at 10 µM read?
A: -12.3%

Q: Which cytotoxicity at 10 µM does the source give for `CCOc1cc(CN(C)CCCO)ccc1OC(F)F` here?
A: -14.1%

Q: Which cytotoxicity at 10 µM does the source give for `CCc1noc(CS(=O)(=O)CC(=O)N2c3ccccc3CC2C)n1` (stereo not given) here?
A: 7.07%

Q: With `Cc1cccc(N2CCOCC3(C2)CN(c2cncnc2)C(=O)CO3)n1` (stereo not given) as the molecule, how does the cytotoxicity at 10 µM read?
A: 5.88%

Q: With `CCCN1CCN(Cc2cccc(OC)c2)[C@H]2CS(=O)(=O)C[C@H]21` as the molecule, how does the cytotoxicity at 10 µM read?
A: -8.15%

Q: Which cytotoxicity at 10 µM does the source give for `COCCc1ncc(CNC2(c3ccc(Cl)cc3Cl)CC2)cn1` here?
A: -15.8%

Q: With `COc1ccc2c(c1)OC1(CCN(Cc3ccccc3C)CC1)CC2=O` as the molecule, how does the cytotoxicity at 10 µM read?
A: 6.52%

Q: Which cytotoxicity at 10 µM does the source give for `O=C(c1ccccc1)N1CC[C@H]2C[C@H](c3nccs3)O[C@@H]2C1` here?
A: 8.39%

Q: With `Cc1nc(CN2CCCN(CC(=O)N(C)C(C)(C)C#N)CC2)no1` as the molecule, how does the cytotoxicity at 10 µM read?
A: 9.5%

Q: Which cytotoxicity at 10 µM does the source give for `CCOCc1ccc(CNC2=NCCCN2)cc1` here?
A: -51.5%

Q: For `O=C(NC[C@H]1OC[C@@H](NC2CCC(F)(F)CC2)[C@@H]1O)N1CCOCC1`, which cytotoxicity at 10 µM is on record?
A: -0.0603%

Q: For `COc1ccccc1CC(=O)N1CCC(OCc2cccnc2)CC1`, which cytotoxicity at 10 µM is on record?
A: 4.87%

Q: With `CCc1nc(CCNS(=O)(=O)c2cccc(C(=O)N(C)CC)c2)cs1` as the molecule, how does the cytotoxicity at 10 µM read?
A: -36.2%

Q: With `Cc1nnc(CN(Cc2ccc(Cl)c(Cl)c2)C(C)C)o1` as the molecule, how does the cytotoxicity at 10 µM read?
A: 4.91%

Q: With `CCCN1CCN(c2nc(N)nc3c2nc(C)n3C)CC1` as the molecule, how does the cytotoxicity at 10 µM read?
A: -5.15%

Q: Which cytotoxicity at 10 µM does the source give for `CC(C)CCn1cc(C(C(=O)O)N2CCCN(C3CCCC3)CC2)cn1` (stereo not given) here?
A: -5.84%

Q: With `CN1CCN(C(=O)c2ncn3c2CN(C)S(=O)(=O)c2ccccc2-3)CC1` as the molecule, how does the cytotoxicity at 10 µM read?
A: -153%

Q: For `Cc1ccc(CN(C(=O)NCC2CCCO2)C2CC2)o1` (stereo not given), which cytotoxicity at 10 µM is on record?
A: -151%

Q: With `O=C(COC1CCCCC1)N1CCN(C(=O)Cc2ccccn2)CC1` as the molecule, how does the cytotoxicity at 10 µM read?
A: -1.3%

Q: Which cytotoxicity at 10 µM does the source give for `CCc1cnc(CCNC(=O)N2CCCC(c3ncc[nH]3)C2)s1` (stereo not given) here?
A: -4.15%

Q: For `CN1CCC(C(=O)NCc2nncn2-c2ccccc2)CC1=O` (stereo not given), which cytotoxicity at 10 µM is on record?
A: -4.32%

Q: With `CCn1cc(CN2CCCN(C(=O)CCn3cc(C)cn3)CC2)cn1` as the molecule, how does the cytotoxicity at 10 µM read?
A: -2.11%

Q: For `COCCN1CCN(CC2CCCCO2)CC1` (stereo not given), which cytotoxicity at 10 µM is on record?
A: 6.29%

Q: Which cytotoxicity at 10 µM does the source give for `CCN1CCCc2cc(-c3cncn3C(C)CN3CCOCC3)ccc21` (stereo not given) here?
A: 12.6%

Q: For `Cc1nn(C)c(Cl)c1S(=O)(=O)N(C)c1ccc(Cl)cn1`, which cytotoxicity at 10 µM is on record?
A: 7.92%

Q: Which cytotoxicity at 10 µM does the source give for `COCC(=O)NCc1nn(CCN2CCCC2)c(=O)c2ccccc12` here?
A: -18.9%

Q: For `COC(=O)N1CCc2ccccc2C1C(=O)NCc1ccncc1` (stereo not given), which cytotoxicity at 10 µM is on record?
A: -4.83%

Q: For `Cc1ccc(NC(=O)N(C)CC(O)COCCOC(C)C)c(Br)c1` (stereo not given), which cytotoxicity at 10 µM is on record?
A: 11.2%

Q: For `O=C(Cn1cc(-c2ccccc2)ncc1=O)Nc1nnc[nH]1`, which cytotoxicity at 10 µM is on record?
A: 20.3%

Q: With `CSCc1ccc(CNCCN2CCOCC2)o1` as the molecule, how does the cytotoxicity at 10 µM read?
A: -0.583%

Q: With `O=C(CCNC(=O)c1ccoc1)Nc1cccc(F)c1` as the molecule, how does the cytotoxicity at 10 µM read?
A: -8.63%

Q: Which cytotoxicity at 10 µM does the source give for `CCCN1CCN(C(=O)c2ccc(Cl)cn2)[C@H]2CS(=O)(=O)C[C@H]21` here?
A: -4.15%

Q: Which cytotoxicity at 10 µM does the source give for `CCN1CCN(C)C(=O)C12CCN(C(=O)Cc1ccccn1)CC2` here?
A: 0.597%

Q: For `Cc1n[nH]c(=O)c2c(NC(=O)CN3CCC(O)CC3)oc(C)c12`, which cytotoxicity at 10 µM is on record?
A: 1.17%

Q: Which cytotoxicity at 10 µM does the source give for `COC1CN(C(=O)NC2CCCC2)CCC(=O)N(C)c2ccccc21` (stereo not given) here?
A: -9.35%

Q: Which cytotoxicity at 10 µM does the source give for `CC(C)c1noc(OCc2cccc(S(=O)(=O)N(C)C)c2)n1` here?
A: -45.9%

Q: For `COc1cccc(Cl)c1C(C(=O)O)N(C)Cc1nnc(C)o1` (stereo not given), which cytotoxicity at 10 µM is on record?
A: -23.4%

Q: For `Cc1ccc(CN2CC[C@@H]3[C@@H]2CCN3C(=O)Cc2cccs2)o1`, which cytotoxicity at 10 µM is on record?
A: -119%

Q: For `Cc1nc(C(C)C)sc1C(=O)NCCNc1ncccc1C#N`, which cytotoxicity at 10 µM is on record?
A: -2.55%

Q: For `CNS(=O)(=O)CCCN(C)Cc1cc(C)ccc1OC`, which cytotoxicity at 10 µM is on record?
A: -61%

Q: With `COc1ccc(OC2CCN(C(=O)C3CCCN(C)C3)CC2)cc1` (stereo not given) as the molecule, how does the cytotoxicity at 10 µM read?
A: -59.6%

Q: With `CNC(=O)[C@@H](c1ccccc1F)N1CCC[C@H]1C(=O)NC1CC1` as the molecule, how does the cytotoxicity at 10 µM read?
A: -5.84%

Q: For `CCc1nnc(CNC(=O)CCN2CCN(c3cccc(C)c3)CC2)s1`, which cytotoxicity at 10 µM is on record?
A: -1.82%

Q: With `NC(=O)COc1ccc(CN2CCC(O)(CN3CCCCC3)C2)cc1Cl` (stereo not given) as the molecule, how does the cytotoxicity at 10 µM read?
A: -1.73%

Q: For `Cc1nc(C)c(CC(=O)N2C[C@@H](C(=O)O)[C@H](c3ccncc3)C2)s1`, which cytotoxicity at 10 µM is on record?
A: -127%
